Screens (PubChem)
Compounds with a hit are over-represented: about 3% of the library has one in this group of screens.
Myeloid diff MLP – myeloid differentiation induction; ER-HoxA9 myeloid progenitors, lysozyme-GFP differentiation, flow cytometry; hit rate 1% among 360,000; AID 624256; calls only at 10 µM;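 active means normalized GFP-positive differentiation at or above the plate's own cutoff, the solvent-only control mean plus 3 SD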;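 further: cells exposed to compound for four days before flow analysis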
HNF4A DNA FP – change in binding of human HNF4 alpha to DNA; P41235; HNF4a-FITC DNA binding, fluorescence polarization, 1 h; activity change, % at 10 µM; hit rate 0.3% among 360,000; AID 1224865; in the data active means activity change above about 30%, passing the limit was not always enough
Target sequence (P41235 whole entry, looked up): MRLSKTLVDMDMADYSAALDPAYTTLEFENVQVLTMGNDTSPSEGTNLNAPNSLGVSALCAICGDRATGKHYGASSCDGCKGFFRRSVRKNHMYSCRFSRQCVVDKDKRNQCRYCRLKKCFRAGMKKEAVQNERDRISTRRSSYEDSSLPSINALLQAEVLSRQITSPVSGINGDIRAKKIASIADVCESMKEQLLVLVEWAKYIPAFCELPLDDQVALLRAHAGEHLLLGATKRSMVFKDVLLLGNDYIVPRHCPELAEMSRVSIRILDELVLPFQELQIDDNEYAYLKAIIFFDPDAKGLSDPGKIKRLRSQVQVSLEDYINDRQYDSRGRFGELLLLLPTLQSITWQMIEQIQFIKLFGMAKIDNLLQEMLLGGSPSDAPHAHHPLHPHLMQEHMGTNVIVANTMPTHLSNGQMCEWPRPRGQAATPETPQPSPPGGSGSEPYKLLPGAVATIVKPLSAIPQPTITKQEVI
Granule exo inh – lytic granule exocytosis inhibition; TALL-104 LAMP-1 surface exposure, flow cytometry; cells stimulated with thapsigargin and PMA; inhibition, % at 10 µM; hit rate 0.66% among 360,000; AID 651702;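 active means inhibition above about 55%, limit read from the data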
Cardio protect – modulators protecting cardiomyocytes from myocardial damage; hit rate 0.63% among 360,000; AID 588492; protection from H2O2 cell death, % at 20 µM; H9c2 cardiomyocytes, H2O2 injury protection, ATPLite, 2 h;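 active means compounds giving at least 50% protection of heart cells from peroxide-induced death in the single-dose screen, raw or plate-pattern-corrected value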;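 further: 0% = DMSO wells with peroxide and 100% = DMSO wells without peroxide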
Pemphigus Ab inh – blocks pemphigus antibody binding to human desmoglein-3 | P32926 | DSG3-coupled beads, scFv-anti-DSG3-GFP binding, flow cytometry; stronger effect = lower value | binding (percent of control), % at 10 µM | hit rate 0.48% among 310,000;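 active means binding more than 3 SD below its plate's average and above zero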
SENP1 FRET inh – blocks the human SENP1 SUMO protease catalytic domain. Q9P0U3. recombinant SENP1 catalytic domain, CyPet-SUMO1-YPet FRET cleavage. inhibition, % at 10 µM. hit rate 0.21% among 360,000;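 active means inhibition at least 30% at 10 µM, raw YFP signal under a set limit, fluorescence ratio 0.5 to 1.5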;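 further: 0% = enzyme with DMSO and 100% = no enzyme wells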
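Test system: hSENP1 catalytic domain, recombinant; Amount: 20 pM final SENP1 enzyme; Medium: Tris pH 8 buffer plus EDTA, NaCl, BME, BSA, NP40, catalase; Schedule: 50 min enzyme reaction, room temperature, light-protected; Technique: FRET fluorescence in CFP and YFP emission channels; Controls: no-enzyme wells low, DMSO-plus-enzyme wells high control.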
Exocytosis CP01 – lytic granule exocytosis inhibition | shares compounds with Granule exo inh | TALL-104 cells, LAMP-1 externalization, flow cytometry; stimulated with PMA plus thapsigargin | inhibition, % at 10 µM | hit rate 11% among 1,500 | AID 651954; in the data active means inhibition above about 60%;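 further: 0% = stimulated vehicle wells and 100% = unstimulated wells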
* = called active by the depositor; i = inactive; x = not tested or not shown; + = active, no number.

SMILES | Myeloid diff MLP | HNF4A DNA FP | Granule exo inh | Cardio protect | Pemphigus Ab inh | SENP1 FRET inh | Exocytosis CP01
COc1cc(CNCCCN2CCOCC2)cc(Br)c1OCc1ccc(Cl)cc1 | x | 7 | 58* | -12 | 98 | 1 | 27
CCOC(=O)c1ccc(NCc2cccnc2)cc1 | i | 0 | -7 | -2 | 100 | 0 | x
O=c1ccsc2ccccc12 | i | 4 | -2 | 10 | x | 1 | x
COc1cc(CN2CCN(C(c3ccccc3)c3ccccc3)CC2)cc(OC)c1OC | i | 0 | 64* | -3 | 95 | 1 | -11
Cc1cc(C(=O)CN2C(=O)NC(C)(c3ccc(F)c(F)c3)C2=O)c(C)n1C1CC1 (centres undefined) | i | 0 | 60* | -12 | 100 | -3 | -14
O=C1OC(/C(=C\Nc2ccc(F)cc2F)[N+](=O)[O-])c2ccccc21 (centres undefined) | i | 3 | 0 | 5 | 97 | -1 | x
CCCC1=[N+](CC)CCn2c(C)ccc21 | i | -3 | 0 | 0 | 100 | 1 | x
O=C(NCCc1c[nH]c2ccccc12)/C(=C\c1cccnc1)NC(=O)c1ccco1 | i | 6 | -2 | 3 | 109 | -2 | x
CN(C)C(=O)c1c2c(nc3ccccc13)CCCC2 | i | 0 | 107* | 1 | 110 | -3 | -11
COc1cc(CN(C(=S)NCC(=O)NC2CC2)C2CCCC2)cc(OC)c1OC | i | -1 | 7 | 3 | 107 | 1 | x
Cc1ccc(NC(=O)c2cc(=O)[nH]c3ccccc23)cc1C | i | 4 | -25 | 2 | 109 | -3 | x
COc1ccc(OC)c(Nc2c3c(nc4ccccc24)CCC3)c1 | x | 6 | 58* | -8 | 116 | 1 | -1
c1ccc(NC2=NCCN2CCCC2CCCC2)cc1 | i | -1 | 54 | -7 | 97 | 1 | x
COc1ccc(NC(=O)CSc2nc(N)c(C#N)cc2C#N)cc1 | i | 16 | -3 | 2 | 99 | -27 | x
CCCCn1cnc2c(c(-c3ccccc3)c(-c3ccccc3)n2Cc2ccco2)c1=N | i | -2 | 64* | -5 | 110 | 0 | 18
COc1ccc(Cc2nnc(NC(=O)C3CCN(C(=O)c4ccco4)CC3)s2)cc1 | i | 3 | 57* | -2 | 102 | 1 | -13
FC(F)(F)c1cc(CCN2C(=S)NC[C@@H]2CC2CCCCC2)cc(C(F)(F)F)c1 | i | 1 | 86* | -4 | 111 | 1 | -10
CS(=O)(=O)N(CC(=O)Nc1cccc(Cl)c1)c1ccccc1Cl | i | -2 | 85* | 6 | 100 | 0 | -1
C[C@H](CO)N1C[C@H](C)[C@@H](CN(C)Cc2ccc(Cl)c(Cl)c2)Oc2c(NS(=O)(=O)c3ccc(F)cc3)cccc2C1=O | i | 4 | -9 | 8 | 108 | 2 | x
O=C(O)COc1ccc(/C=C2\SC(=Nc3ccccc3)N(c3ccccc3)C2=O)cc1 | i | 1 | -2 | 4 | 95 | 0 | x
C[C@H](CO)N1C[C@H](C)[C@@H](CN(C)Cc2ccc(-c3ccccc3)cc2)Oc2c(NC(=O)Nc3ccc(C(F)(F)F)cc3)cccc2C1=O | i | 4 | 5 | 2 | 104 | 0 | x
COc1cc(C)cc(OC)c1OCC(=O)Nc1cc(C)on1 | i | 3 | 69* | 3 | 103 | 2 | -4
CCCCn1c(N)c(N(CC(C)C)C(=O)CSCC(=O)Nc2ccc(OC)cc2)c(=O)[nH]c1=O | i | -1 | 5 | 1 | 111 | -6 | x
Cc1ccc(C(C)C)c(OCCNCc2ccccc2)c1 | i | 1 | 83* | -22 | 124 | -2 | -12
COc1ccc(N(CC(=O)Nc2cc(C)on2)S(=O)(=O)c2cc(C)ccc2C)cc1 | i | 2 | 57* | 4 | 99 | -2 | -5
SMILES | Myeloid diff MLP | HNF4A DNA FP | Granule exo inh | Cardio protect | Pemphigus Ab inh | SENP1 FRET inh | Exocytosis CP01
O=C(NCC1CCCO1)c1ccccc1NS(=O)(=O)c1ccc(F)cc1 (centres undefined) | i | 0 | 4 | 20 | 106 | 3 | x
C#Cc1ccc(CN2CCC(Oc3cc(C(=O)NC4CC4)ccc3OC)CC2)cc1 | i | 5 | -3 | 6 | 106 | -3 | x
COc1ccccc1-n1c(SCC(=O)Nc2ccc3c(c2)OCO3)nc2c(c1=O)SCC2 | i | -6 | -2 | 2 | x | -2 | x
Cc1ccsc1C(=O)N1CCCC1(C)C(=O)NCC(C)C (centres undefined) | i | 3 | 2 | -2 | x | 1 | x
COc1ccc(C(CNC(=O)Cc2ccc(-c3ccccc3)cc2)N(C)C)cc1 (centres undefined) | i | 4 | 62* | -3 | 108 | -10 | -14
CCOc1ccc2nc(SC3CC(=O)N(c4ccc(C)cc4)C3=O)sc2c1 (centres undefined) | i | 1 | 56* | -6 | 93 | 1 | -4
O=C(CN1C(=O)C2CC=CCC2C1=O)Nc1nc2ccccc2s1 (centres undefined) | i | -3 | -7 | 2 | 99 | 4 | x
CCC(C(=O)Nc1ccc(C(=O)O)cc1NC(=O)C(CC)c1ccccc1)c1ccccc1 (centres undefined) | i | 2 | -9 | 9 | 112 | 1 | x
Cc1ccc(C)c(S(=O)(=O)NCCCc2ccccc2)c1 | i | 1 | 58* | -5 | x | 1 | -14
c1ccc(COc2cccc(-c3cc4nc(NCc5ccc6c(c5)OCO6)ccn4n3)c2)cc1 | i | 0 | 5 | -9 | x | -5 | x
CCc1ccc(-c2cc(C)no2)cc1S(=O)(=O)N1CCOc2ccccc21 | i | 6 | 89* | -4 | 108 | 1 | -2
COC(=O)c1sccc1NC(=S)Nc1ccc(F)cc1F | i | 2 | 60* | -2 | 96 | 1 | -4
COc1cc2c(cc1OC)C(c1ccc(-c3ccc(Cl)c(Cl)c3)o1)=NCC2 | i | 5 | 94* | -15 | 101 | -12 | 91*
CCOC(=O)c1ccccc1NC(=O)CSc1ccc(-c2ccccn2)nn1 | i | 2 | 106* | 57* | 103 | 0 | -14
COc1cccc(Sc2nc(-c3ccccc3)ncc2S(C)(=O)=O)c1 | i | 4 | 65* | -11 | 91 | 1 | 2
CN(CC(=O)Nc1ccccc1Br)C(=O)c1ccc2c(=O)n3c(nc2c1)CCC3 | i | -4 | 10 | 0 | x | 4 | x
Cc1ccc(S(=O)(=O)N2[C@@H](CO)CO[C@H]2CC(=O)c2ccccc2)cc1 | i | 3 | 11 | x | x | 1 | x
CCN(CC)c1nc(C=Cc2ccc(N(C)C)cc2)c2nccnc2n1 | + | 105 | 73* | 4 | 236 | 33 | 10
Fc1cccc(-c2cncc(N3CCN(CCN4CCCC4)CC3)n2)c1 | i | 2 | 59* | 9 | x | -3 | -9
Cc1ccc(CNc2nc(-c3cccnc3)nc3ccccc23)cc1 | i | 1 | 105* | -3 | 110 | -1 | -5
COC(=O)[C@@]12CCCCN1[C@H](c1ccc(-c3cc(C(C)=O)cs3)c(OC)c1)[C@H]1C(=O)N(C)C(=O)[C@H]12 | i | -2 | 3 | 31 | 95 | -3 | x
